Rows were chosen to be rich in hits. Some 3.1% of all compounds tested hit in one or more screens of this group.
hERG rescue: compounds protecting human hERG from proarrhythmic drug block; CHO-hERG, FluxOR thallium flux, dofetilide IC70 present; AID 1511; 310,000 tested, 0.51% active; activation (rescue from dofetilide block), less the hit threshold, % at 10 µM; Q12809;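 active = activation above the mean of controls blocked by dofetilide plus 5 SD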;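 also: thallium influx through hERG after potassium depolarization seen as dye fluorescence rise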
KCNK9 block: blocks the human KCNK9 two-pore domain potassium channel. Q9NPC2. HEK293 KCNK9, FluxOR thallium flux fluorescence; hits give low values. B-score at 10 µM. 310,000 tested, 1.2% active;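 active = ratio B-score over 3 SD below the library mean, with starting fluorescence within 5 SD of its mean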;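 also: negative B-score means less thallium flux so channel inhibition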
KCNQ1 act: human KCNQ1 channel potentiation or activation | B-score at 10 µM | 310,000 tested, 0.35% active | CHO-K1 KCNQ1, thallium flux FluxOR fluorescence; hits give high values | P51787;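 active = fluorescence ratio B-score, a plate-corrected score, at least three library SD, with initial intensity B-score within 5 SD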
Target sequence (P51787 whole entry, looked up): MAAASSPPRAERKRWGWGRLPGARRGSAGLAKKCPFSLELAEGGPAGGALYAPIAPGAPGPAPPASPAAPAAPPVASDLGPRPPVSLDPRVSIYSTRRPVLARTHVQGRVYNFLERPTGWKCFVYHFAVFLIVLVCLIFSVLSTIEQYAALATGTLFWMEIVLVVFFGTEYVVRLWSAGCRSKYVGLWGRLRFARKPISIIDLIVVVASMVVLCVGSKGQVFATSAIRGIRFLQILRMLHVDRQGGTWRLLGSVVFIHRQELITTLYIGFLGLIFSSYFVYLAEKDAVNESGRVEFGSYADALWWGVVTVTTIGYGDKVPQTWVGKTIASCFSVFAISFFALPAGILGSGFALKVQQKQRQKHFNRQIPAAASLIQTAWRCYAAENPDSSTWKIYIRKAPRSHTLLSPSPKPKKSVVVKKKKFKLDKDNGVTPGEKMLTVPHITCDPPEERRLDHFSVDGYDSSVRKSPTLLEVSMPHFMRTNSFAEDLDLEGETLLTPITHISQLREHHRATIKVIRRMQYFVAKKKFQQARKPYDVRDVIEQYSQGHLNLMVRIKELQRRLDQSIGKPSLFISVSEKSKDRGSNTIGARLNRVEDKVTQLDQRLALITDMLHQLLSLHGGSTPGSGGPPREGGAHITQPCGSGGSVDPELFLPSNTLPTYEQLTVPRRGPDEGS
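Assay system: stable KCNQ1 CHO-K1 line; medium: assay buffer, equal DMSO in all wells; timing: 90 min dye loading and 20 min compound exposure, both at room temperature; technique: kinetic FluxOR thallium fluorescence, 10-s 1-Hz baseline, 110-s post-stimulus read; read-out basis: B score of baseline-normalized fluorescence ratio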
KCNQ1 block: blocks the human KCNQ1 potassium channel; P51787; CHO-K1 KCNQ1, FluxOR thallium flux fluorescence; hits give high values; B-score at 10 µM; 310,000 tested, 1.3% active;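 active = compounds whose thallium flux B-score, printed positive for inhibition, exceeds three library SD while starting fluorescence stays within three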;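 also: channel opened by potassium depolarization with thallium stimulus after 20 min compound exposure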
KCNK3 inh: human KCNK3 channel inhibition, primary screen; O14649; CHO-KCNK3 thallium flux, FluxOR fluorescence; hits give low values; B-score at 10 µM; 340,000 tested, 0.84% active;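 active = B-score under library mean minus 4 SD, starting fluorescence ratio at most library mean plus 5 SD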;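 also: more negative B-score means stronger inhibition of thallium flux through KCNK3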
KCNK9 inh conf: confirmation of human KCNK9 potassium channel inhibitors. shares compounds with KCNK9 block. HEK293 KCNK9 cells, FluxOR thallium flux fluorescence. inhibition, % at 10 µM. 4,900 tested, 43% active;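 active = thallium signal inhibited by more than 5 SD of the compound-free buffer control wells, on both duplicate plates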;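 also: 0% = assay buffer control wells without compound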
Kir21 sel: selectivity of KCNK9 modulators against mouse Kir2.1. shares compounds with KCNK9 block. Kir2.1 cells, FluxOR thallium flux fluorescence. inhibition, % at 10 µM. 4,900 tested, 4% active. AID 492993;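 active = thallium signal drop more than 5 SD beyond the mean of the no-compound control wells, seen in both duplicate plates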;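 also: signal is fluorescence rise after thallium addition divided by baseline fluorescence; plate controls were assay buffer only for no effect and full block by chlorpromazine control for full effect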
KCNK9 uninduced: second counter-screen for KCNK9 modulators: effect in non-induced cells | shares compounds with KCNK9 block | non-induced KCNK9-HEK293, FluxOR thallium flux | inhibition, % at 10 µM | 4,900 tested, 40% active | AID 492997;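 active = thallium signal drop beyond 5 SD of the untreated control mean, on both duplicate plates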;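 also: plate controls were buffer only IC0 wells for no effect and SID17386958 at its maximal inhibitory level for full effect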
Numbers without * were called inactive; i = inactive; / = no result given.

SMILES	hERG rescue	KCNK9 block	KCNQ1 act	KCNQ1 block	KCNK3 inh	KCNK9 inh conf	Kir21 sel	KCNK9 uninduced
Cc1c(C)c2ccc(OC(C)C(=O)NCCCn3ccnc3)c(C)c2oc1=O (stereo unspecified)	-11	i	i	i	i	/	/	/
CC1CCCC(NC(=O)c2ccc(COc3ccccc3)o2)C1C (stereo unspecified)	-10	i	i	i	i	/	/	/
COC(c1ccccc1)(c1ccccc1)C(Oc1nccc(C)n1)C(=O)O (stereo unspecified)	-5	i	i	i	i	/	/	/
COc1nnc(-c2ccc(N3CCCCC3)c(NC(=O)COc3ccccc3)c2)c2ccccc12	/	/	/	/	i	/	/	/
CCOC(=O)c1c(NC(=O)CSc2nnc(Cc3ccccc3)o2)sc(C)c1C	-6	i	i	i	i	i	i	i
O=S(=O)(Nc1nc2ccccc2nc1N1CCc2ccccc2C1)c1ccc(Cl)cc1	-11	-12*	i	i	i	46%*	i	i
COc1ccc(-n2c(CCc3ccccc3)nnc2SCC(=O)NCc2ccccc2)cc1	-16	i	i	i	i	i	i	i
Cc1c(Cl)cccc1NC(=O)Nc1c(C)n(C)n(-c2ccccc2)c1=O	-7	i	i	i	i	/	/	/
COc1ccc(NC(=O)Nc2ccc(OC)cc2)cc1	-4	i	i	i	i	/	/	/
O=S(=O)(c1ccccc1)N(CC(O)Cn1c2ccccc2c2ccccc21)c1ccccc1 (stereo unspecified)	-13	-11*	i	i	i	40%*	i	25%*
COc1ccc(-c2nc(CN3CCC(c4ccccc4)CC3)c(C)o2)cc1OC	-26	i	i	i	i	/	/	/
COc1cc2cc(C(=O)N3CCC(Cc4ccccc4)CC3)[nH]c2cc1OC	0	i	i	i	i	/	/	/
COc1cc(/C=C/C(=O)O)ccc1OS(=O)(=O)c1c(C)cc(C)cc1C	/	/	/	/	i	/	/	/
Cc1ccc(S(=O)(=O)N(C)C)cc1NC(=O)COc1ccccc1C(=O)Nc1ccccc1	-9	i	i	i	i	/	/	/
O=C(COc1ccc(Cl)cc1Br)Nc1ccccc1N1CCCC1	-12	i	i	i	i	/	/	/
COc1ccc(NC(=O)O/N=C2/CCCc3ccc(OC)cc32)cc1	-11	-12*	i	i	i	66%*	34%*	26%*
O=C(Cn1nnc2ccccc21)OCc1ccccc1	-13	i	i	i	i	/	/	/
C=CCC(=O)NC1CCCc2c1cnn2-c1cc(F)cc(F)c1 (stereo unspecified)	-1	i	i	i	i	/	/	/
COc1ccc2c(c1)c(C(=O)N/N=C/c1cn(C)c3ccccc13)c(C)n2C	-17	-9.4*	i	i	i	i	i	i
O=C(c1ccc(Cl)c(S(=O)(=O)N2CCCCC2)c1)N1CCN(Cc2ccccc2)CC1	-3	i	i	i	i	i	i	i
Cc1ccccc1-n1ncc2c(SCC(=O)N3c4ccccc4CC3C)ncnc21 (stereo unspecified)	-7	i	i	i	i	i	i	i
Cc1ccc(NC(=O)CN2CCc3cc4c(cc3C2C)OCCCO4)cc1C (stereo unspecified)	-11	i	i	i	i	i	i	31%*
Cc1cc(OCC(=O)N(Cc2ccco2)c2c(N)n(Cc3ccccc3)c(=O)[nH]c2=O)ccc1Cl	/	/	/	/	i	/	/	/
Cc1ccc2nc(NNC(=O)c3ccc(S(=O)(=O)N4CCc5ccccc5C4)cc3)sc2c1	-4	i	i	7*	i	i	i	i
Cc1oc(-c2ccc(-c3ccccc3)cc2)nc1CN(CCO)C(C)C	-12	i	i	i	i	/	/	/

Compound activity as filed in PubChem BioAssay.
